Source: ChEMBL document CHEMBL1208687, “Synthesis, antibacterial activity evaluation and QSAR studies of novel dispiropyrrolidines” (2010)
≈ marks a conversion by molar mass, not a printed value.

Key:
Assay type in all cases: functional
Pseudomonas aeruginosa = experiment: Antimicrobial activity against Pseudomonas aeruginosa NCIM 5029 after 18 hrs by broth microdilution assay; conditions: NCIM 5029, 18 h
In short: (§1)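 MIC by broth microdilution in Mueller Hinton broth, final inoculum 5 × 10⁵ CFU/ml. Compounds dissolved in absolute ethanol (10 mg per 1 ml stock), then serially diluted into successive wells. Incubated with organism at 37 °C for 18 h with growth and sterility controls, ethanol blank, and uninoculated dilutions checked for precipitation. Then 0.01% resazurin added, read after 2 h further incubation.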

Staphylococcus aureus = experiment: Antimicrobial activity against Staphylococcus aureus NCIM 5021 after 18 hrs by broth microdilution assay; conditions: NCIM 5021, 18 h; in short: as §1
Bacillus subtilis = experiment: Antimicrobial activity against Bacillus subtilis NCIM 2718 after 18 hrs by broth microdilution assay; conditions: NCIM 2718, 18 h; in short: as §1

CN1C(=O)C[C@@]2(C1=O)[C@@H](c1ccccc1O)CN(C)[C@@]21C(=O)Nc2ccccc21
MIC (Pseudomonas aeruginosa): 80 µM (≈ 31.3 µg/mL) | MIC (Staphylococcus aureus): 639 µM (≈ 250 µg/mL) | MIC (Bacillus subtilis): 639 µM (≈ 250 µg/mL)

CN1C(=O)C[C@@]2(C1=O)[C@@H](c1ccccc1O)CN(C)[C@@]21C(=O)N(C)c2ccccc21
MIC (Pseudomonas aeruginosa): 77 µM (≈ 31.2 µg/mL) | MIC (Staphylococcus aureus): 617 µM (≈ 250 µg/mL) | MIC (Bacillus subtilis): 617 µM (≈ 250 µg/mL)

COc1ccc([C@H]2CN(C)[C@@]3(C(=O)Nc4ccccc43)[C@@]23CC(=O)N(C)C3=O)cc1
MIC (Pseudomonas aeruginosa): 154 µM (≈ 62.4 µg/mL) | MIC (Staphylococcus aureus): 617 µM (≈ 250 µg/mL) | MIC (Bacillus subtilis): 617 µM (≈ 250 µg/mL)

COc1ccc([C@H]2CN(C)[C@@]3(C(=O)N(C)c4ccccc43)[C@@]23CC(=O)N(C)C3=O)cc1
MIC (Pseudomonas aeruginosa): 298 µM (≈ 125 µg/mL) | MIC (Staphylococcus aureus): 298 µM (≈ 125 µg/mL) | MIC (Bacillus subtilis): 596 µM (≈ 250 µg/mL)

C#CCN1C(=O)[C@]2(c3ccccc31)N(C)C[C@H](c1ccccc1O)[C@]21CC(=O)N(C)C1=O
MIC (Pseudomonas aeruginosa): 146 µM (≈ 62.7 µg/mL) | MIC (Staphylococcus aureus): 291 µM (≈ 125 µg/mL) | MIC (Bacillus subtilis): 291 µM (≈ 125 µg/mL)

COc1ccc([C@H]2CN(C)[C@@]3(C(=O)N(Cc4ccccc4)c4ccccc43)[C@@]23CC(=O)N(C)C3=O)cc1
MIC (Pseudomonas aeruginosa): 252 µM (≈ 125 µg/mL) | MIC (Staphylococcus aureus): 252 µM (≈ 125 µg/mL) | MIC (Bacillus subtilis): 504 µM (≈ 250 µg/mL)

CN1C(=O)C[C@@]2(C1=O)[C@@H](c1ccc(Cl)cc1)CN(C)[C@@]21C(=O)Nc2ccccc21
MIC (Pseudomonas aeruginosa): 152 µM (≈ 62.3 µg/mL) | MIC (Staphylococcus aureus): 305 µM (≈ 125 µg/mL) | MIC (Bacillus subtilis): 610 µM (≈ 250 µg/mL)

CN1C(=O)C[C@@]2(C1=O)[C@@H](c1ccc(Cl)cc1)CN(C)[C@@]21C(=O)N(C)c2ccccc21
MIC (Pseudomonas aeruginosa): 147 µM (≈ 62.3 µg/mL) | MIC (Staphylococcus aureus): 295 µM (≈ 125 µg/mL) | MIC (Bacillus subtilis): 590 µM (≈ 250 µg/mL)

Cc1ccc([C@H]2CN(C)[C@@]3(C(=O)Nc4ccccc43)[C@@]23CC(=O)N(C)C3=O)cc1
MIC (Pseudomonas aeruginosa): 321 µM (≈ 125 µg/mL) | MIC (Staphylococcus aureus): 321 µM (≈ 125 µg/mL) | MIC (Bacillus subtilis): 642 µM (≈ 250 µg/mL)

CC1(C)S[C@@H]2[C@H](NC(=O)[C@H](N)c3ccccc3)C(=O)N2[C@H]1C(=O)O [AMPICILLIN]
MIC (Pseudomonas aeruginosa): 168 µM (≈ 58.7 µg/mL) | MIC (Staphylococcus aureus): 84 µM (≈ 29.4 µg/mL) | MIC (Bacillus subtilis): 168 µM (≈ 58.7 µg/mL)

CN(C)[C@@H]1C(O)=C(C(N)=O)C(=O)[C@@]2(O)C(O)=C3C(=O)c4c(O)cccc4[C@@](C)(O)[C@H]3C[C@@H]12 [TETRACYCLINE]
MIC (Pseudomonas aeruginosa): 4 µM (≈ 1.78 µg/mL) | MIC (Staphylococcus aureus): 2 µM (≈ 0.889 µg/mL) | MIC (Bacillus subtilis): 1 µM (≈ 0.444 µg/mL)
